The text below walks through data of ChEMBL document CHEMBL3259518, “Semisynthesis, ex vivo evaluation, and SAR studies of coumarin derivatives as potential antiasthmatic drugs” (Eur J Med Chem, 2014).

Common to all, as to format: functional
Assay [1] in a line: Antiasthamic activity in Wistar rat tracheal ring assessed as reversal of carbachol-induced contraction at 0.1 to 500 uM relative to control. The following applies: Trachea. An outline of the steps: (§1)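 Tracheas from male Wistar rats (250–300 g) were cleaned and cut into 4–5 mm rings of 2–3 cartilages each. Tension was recorded with force transducers. After equilibration, rings were contracted with 1 µM carbachol and washed every 40 min for 2 h. Cumulative concentration–response curves followed carbachol contraction, with relaxation taken from tone before vs after addition. Theophylline (1.67–550 µM) was the positive control. Six animals per group; EC50 and Emax came from nonlinear curve fitting.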

Assay [2] in a line: Antiasthamic activity in Wistar rat tracheal ring assessed as reversal of carbachol-induced contraction. The following applies: Trachea. The essentials:
as §1

For the next assay, the system named is Trachea. The experiment in a line: Potency index, ratio of theophylline EC50 to compound EC50 for antiasthamic activity in Wistar rat tracheal ring assessed as reversal of carbachol-induced contraction.

In general, Emax refers to the maximal effect, on the per cent scale that the assay sets. Broadly, the EC50 is the concentration needed to bring the measured effect to its halfway point. On to `CC(=O)Oc1ccc2c(C)cc(=O)oc2c1`, for which, in assay [1], the Emax was found to be 62%. The EC50 in assay [2] worked out at 360 µM. For the compound `Cc1cc(=O)oc2cc(OC(=O)c3ccccc3)ccc12`, the Emax in assay [1] was determined as 34%. Same read-out and setting: as for `O=C(Oc1ccc2ccc(=O)oc2c1)c1ccccc1`, the figure is 26%. In the case of `CCOC(=O)COc1ccc2c(C)cc(=O)oc2c1`, in assay [1], the Emax was determined as 70%. The EC50 in assay [2] came out at 200 µM. `CCOc1ccc2c(C)cc(=O)oc2c1`: the Emax in assay [1] came out at 100%. The EC50 in assay [2] came to 80 µM. With `CCOC(=O)COc1ccc2ccc(=O)oc2c1`, the Emax in assay [1] was found to be 31%. Turning to `CCOc1cc2ccc(=O)oc2cc1OCC`, the Emax in assay [1] came to 100%. Besides, the “Ratio EC50” value in the assay with Trachea came to 4. Besides, the concentration giving a half-maximal response (EC50) in assay [2] worked out at 42 µM. Regarding `CCCOc1cc2ccc(=O)oc2cc1OCCC`, in assay [1], the Emax turned out to be 100%. The EC50 in assay [2] was found to be 89 µM.

With `CC(=O)Oc1cc2ccc(=O)oc2cc1OC(C)=O`, the Emax in assay [1] was 77%. Further, the EC50 in assay [2] was 231 µM. With `O=C(Oc1cc2ccc(=O)oc2cc1OC(=O)c1ccccc1)c1ccccc1`, in assay [1], the Emax worked out at 12%. In the case of `CCOC(=O)COc1cc2ccc(=O)oc2cc1OCC(=O)OCC`, in assay [1], the Emax was determined as 33%. In the case of `CCCOc1ccc2c(C)cc(=O)oc2c1`, the Emax in assay [1] turned out to be 100%. For the same compound, the EC50 in assay [2] came to 267 µM. Consider `CC(=O)Oc1ccc2ccc(=O)oc2c1` [7-ACETOXYCOUMARIN], for which, in assay [1], the Emax was found to be 16%. Regarding `CCCOc1ccc2ccc(=O)oc2c1` [7-PROPOXYCOUMARIN], the Emax in assay [1] was 100%. Moreover, the EC50 in assay [2] turned out to be 133 µM. In the case of `O=c1ccc2cc(O)c(O)cc2o1` [ESCULETIN], the Emax in assay [1] turned out to be 47.9%.

Turning to `CCOc1ccc2ccc(=O)oc2c1` [ETHOXYCOUMARIN], the Emax in assay [1] came to 100%. The EC50 in assay [2] was found to be 245 µM. For `COc1ccc2ccc(=O)oc2c1` [HERNIARIN], in that order: 100% and 244 µM. For `COc1ccc2c(C)cc(=O)oc2c1` [HYMECROMONE METHYL ETHER], in that order: 100% and 230 µM.

In the case of `Cc1cc(=O)oc2cc(O)ccc12` [HYMECROMONE], the Emax in assay [1] came to 90%. Also, in assay [2], the EC50 is 260 µM.

Turning to `COc1cc2ccc(=O)oc2cc1OC` [SCOPARONE], in assay [1], the maximal response (Emax) was determined as 100%. Moreover, the 50% effective concentration (EC50) in assay [2] was 80 µM. For `Cn1c(=O)c2nc[nH]c2n(C)c1=O` [THEOPHYLLINE], in that order: 100% and 144 µM. Take `O=c1ccc2ccc(O)cc2o1` [UMBELLIFERONE]: in assay [1], the Emax came to 67%. For the same compound, the EC50 in assay [2] turned out to be 449 µM.
